A short description of data set [1]: folding enthalpy; higher = less favourable; fluorescence melt of hairpins on a sequencing array, two-state fit. As to conditions: sodium 0.088 M. The method in brief: (§1)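 Hairpins were imaged by Cy3 fluorescence on a sequenced MiSeq flow cell with annealed Cy3 and quencher oligos, in 50 mM Na-HEPES pH 8.0, 25 mM NaCl, in 2.5 °C steps up to 60 °C. Bootstrapped two-state fits of normalised signals gave melting temperature and folding enthalpy. Four replicates were combined by inverse variance, and fitted temperatures were raised by 9.35 °C to match UV melts.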

A short description of data set [2]: melting temperature; fluorescence melt of hairpins on a sequencing array, two-state fit, raised by 9.35 °C to match UV melts. As to conditions: sodium 0.088 M. The method in brief:
as §1

For 73 sequences, folding enthalpy and Tm results are on record in the array DNA melting data of Ke et al. (doi:10.1101/2024.01.08.574731).

With GCAGCGCGAAAGCCGTGC (((..((....))..))), the folding enthalpy in data set [1] was -15.3 kcal/mol. In data set [2], the Tm is 43.9 °C.
The corresponding values for GCAGCGCGAAAGCGACGC ((..(((....)))..)) are -18.4 kcal/mol and 60.7 °C.
The corresponding values for GCAGCGCGAAAGCTCCGC ((.(.((....)).).)) are -11.6 kcal/mol and 37.9 °C.
The corresponding values for GCAGCGGCGAAAGCCTGC (((..(((....)))))) are -12.9 kcal/mol and 52.2 °C.
GCAGCGGGAAACCGCTAC (.(((((....))))).): the folding enthalpy in data set [1] is -11.3 kcal/mol. Moreover, in data set [2], the Tm stood at 40.2 °C.
Turning to GCAGCGGGAAACCGTTGC (((.(((....))).))), in data set [1], the folding enthalpy is -39.4 kcal/mol. Further, in data set [2], the Tm is 57.9 °C.
Turning to GCAGCGTCGAAAGACTGC (((..(((....)))))), the folding enthalpy in data set [1] was -14 kcal/mol. The Tm in data set [2] amounted to 44.4 °C.
The corresponding values for GCAGCTCGAAAGAGTTGC (((.(((....))).))) are -44.2 kcal/mol and 59.6 °C.
The matching figures for GCAGCTGGAAACAACTGC ((((.((....)).)))): -39.9 kcal/mol and 46.6 °C.
The matching figures for GCAGGAACGAAAGTTTGC (((..(((....)))))): -16.6 kcal/mol and 36 °C.
For GCAGGCACGAAAGTGTGC (((..(((....)))))), the folding enthalpy in data set [1] was -14.9 kcal/mol. The Tm in data set [2] is 39.1 °C.
The matching figures for GCAGGCGAAAGCCACTGC ((((((....)))..))): -15.9 kcal/mol and 48 °C.
Regarding GCAGGCGAAAGCCCGTGC ((((((....)))..))), the folding enthalpy in data set [1] is -13.1 kcal/mol. Moreover, the Tm in data set [2] amounted to 43.6 °C.
The matching figures for GCAGGCGAAAGCCTTGC ((((((....))).))): -17.6 kcal/mol and 59.2 °C.
Consider GCAGGCGGAAACGCCCAC (..((((....))))..), for which the folding enthalpy in data set [1] was -6.7 kcal/mol. Also, the Tm in data set [2] came out at 27.1 °C.
With GCAGGGACGAAAGTCTGC (((..(((....)))))), the folding enthalpy in data set [1] was -23 kcal/mol. The Tm in data set [2] was 47.9 °C.
Regarding GCAGGGCGAAAGCCCAGC ((.((((....)))).)), the folding enthalpy in data set [1] was -19.5 kcal/mol. In data set [2], the Tm is 68.2 °C.
The corresponding values for GCAGGGCGAAAGCCGCGC ((..(((....)))..)) are -22.2 kcal/mol and 64.7 °C.
The corresponding values for GCAGGGCGAAAGCGATGC (((..((....))..))) are -26.1 kcal/mol and 57 °C.
The corresponding values for GCAGGTGCGAAAGCATGC (((..(((....)))))) are -13.5 kcal/mol and 43.9 °C.
Take GCAGGTGGAAACACCCAC (..((((....))))..): the folding enthalpy in data set [1] was -10.6 kcal/mol. For the same sequence, the Tm in data set [2] stood at 32.1 °C.
Regarding GCAGGTGGAAACGTCTGC ((((..(....)..)))), the folding enthalpy in data set [1] is -25.7 kcal/mol. Further, in data set [2], the Tm is 42.5 °C.
The corresponding values for GCAGTAGAAATACTGC ((((((....)))))) are -34.6 kcal/mol and 54.8 °C.
The corresponding values for GCAGTAGGAAACTATTGC (((.(((....))).))) are -26.9 kcal/mol and 42.6 °C.
The matching figures for GCAGTCACGAAAGTGTGC (((..(((....)))))): -19.5 kcal/mol and 38 °C.
For the sequence GCAGTCGAAAGACTTGC ((((((....))).))), in data set [1], the folding enthalpy is -22.6 kcal/mol. Moreover, the Tm in data set [2] is 50.4 °C.
Turning to GCAGTCGCGAAAGCGTGC (((..(((....)))))), the folding enthalpy in data set [1] was -14.2 kcal/mol. Further, the Tm in data set [2] turned out to be 46.1 °C.
For GCAGTGACGAAAGTCTGC (((..(((....)))))), the folding enthalpy in data set [1] was -23.8 kcal/mol. The Tm in data set [2] stood at 48 °C.
The matching figures for GCAGTGCGAAAGCAAAGC ((..(((....)))..)): -13.3 kcal/mol and 51.3 °C.
The matching figures for GCAGTGCGAAAGCAGAGC ((..(((....)))..)): -11.6 kcal/mol and 50.9 °C.
The matching figures for GCAGTGCGAAAGCAGCGC ((..(((....)))..)): -17 kcal/mol and 59.7 °C.
On to GCAGTGCGAAAGCATGC (((.(((....)))))), for which the folding enthalpy in data set [1] was -20.4 kcal/mol. In addition, the Tm in data set [2] was found to be 58.7 °C.
The corresponding values for GCAGTGCGAAAGCATTGC (((.(((....))).))) are -55.4 kcal/mol and 58.9 °C.
The corresponding values for GCAGTGCGAAAGCGCAGC ((.(.((....)).).)) are -14.2 kcal/mol and 62.3 °C.
With GCAGTGCGAAAGCGCGGC ((.(.((....)).).)), in data set [1], the folding enthalpy is -31 kcal/mol. In addition, the Tm in data set [2] is 66.7 °C.
For GCAGTGCGAAAGCTATGC (((..((....))..))), in data set [1], the folding enthalpy was -17.1 kcal/mol. Moreover, the Tm in data set [2] is 55.1 °C.
The matching figures for GCAGTGGGAAACCACCAC (..((((....))))..): -12.2 kcal/mol and 30.6 °C.
The corresponding values for GCAGTTCGAAAGAAGTGC (((.(((....))).))) are -51 kcal/mol and 56.2 °C.
The matching figures for GCAGTTGGAAACGATTGC (((.(.(....).).))): -20.5 kcal/mol and 36.1 °C.
In the case of GCAGTTTCGAAAGAATGC (((..(((....)))))), the folding enthalpy in data set [1] was -12.5 kcal/mol. In addition, the Tm in data set [2] stood at 25.8 °C.
The matching figures for GCATAAGGAAACTCATGC ((((.((....)).)))): -25.2 kcal/mol and 30.7 °C.
The matching figures for GCATAATCGAAAGATTGC (((..(((....)))))): -18.1 kcal/mol and 37.2 °C.
The corresponding values for GCATACCCGAAAGGGTGC (((..(((....)))))) are -12.1 kcal/mol and 49.7 °C.
For the sequence GCATACCGAAAGGTTGC (((.(((....)))))), the folding enthalpy in data set [1] was -32.3 kcal/mol. The Tm in data set [2] is 54 °C.
The matching figures for GCATACGAAAGTAATTGC ((((((....)))..))): -13.6 kcal/mol and 32.7 °C.
The corresponding values for GCATACGAAAGTACATGC ((((((....)))..))) are -26.9 kcal/mol and 38.9 °C.
The matching figures for GCATACGAAAGTACCTGC ((((((....)))..))): -13.2 kcal/mol and 26.6 °C.
Take GCATACGAAAGTAGCTGC ((((((....)))..))): in data set [1], the folding enthalpy is -23.6 kcal/mol. Also, in data set [2], the Tm came out at 48.1 °C.
As for GCATACGAAAGTAGTGC ((((((....))).))), the folding enthalpy in data set [1] is -24.1 kcal/mol. For the same sequence, the Tm in data set [2] amounted to 44.6 °C.
Turning to GCATACGGAAACGTATGC (((((((....))))))), in data set [1], the folding enthalpy is -47.5 kcal/mol. Besides, the Tm in data set [2] was found to be 67.7 °C.
The corresponding values for GCATAGCCGAAAGGCTGC (((..(((....)))))) are -12.6 kcal/mol and 49.3 °C.
Regarding GCATAGCGAAAGCAAAGC ((.(.((....)).).)), in data set [1], the folding enthalpy is -9.49 kcal/mol. The Tm in data set [2] stood at 32 °C.
Turning to GCATAGCGAAAGCCAGGC ((.(.((....)).).)), the folding enthalpy in data set [1] is -12.3 kcal/mol. Further, the Tm in data set [2] is 32.9 °C.
For the sequence GCATAGCGAAAGCCATGC ((((.((....)).)))), the folding enthalpy in data set [1] is -28.5 kcal/mol. In data set [2], the Tm came to 53.3 °C.
Consider GCATAGCGAAAGCTCGGC ((..(((....)))..)), for which the folding enthalpy in data set [1] is -16.2 kcal/mol. In addition, the Tm in data set [2] was found to be 36.5 °C.
The matching figures for GCATAGCGAAAGCTTCGC ((..(((....)))..)): -10.1 kcal/mol and 34.6 °C.
The matching figures for GCATAGGGAAACCTACGC ((.((((....)))).)): -27.9 kcal/mol and 35.9 °C.
The corresponding values for GCATATCCGAAAGGATGC (((..(((....)))))) are -15.2 kcal/mol and 43.5 °C.
Take GCATATCGAAAGATCTGC (((.(((....))).))): the folding enthalpy in data set [1] was -31.2 kcal/mol. In data set [2], the Tm is 43.9 °C.
The matching figures for GCATCAGGAAACTGGTGC (((.(((....))).))): -40.9 kcal/mol and 53.4 °C.
The matching figures for GCATCCCGAAAGGGCTGC (((.(((....))).))): -36.2 kcal/mol and 56.2 °C.
Regarding GCATCCGAAAGGAAGTGC ((((((....)))..))), in data set [1], the folding enthalpy is -24.3 kcal/mol. Also, in data set [2], the Tm was 41.3 °C.
The matching figures for GCATCCGAAAGGACCTGC ((((((....)))..))): -12.9 kcal/mol and 30 °C.
The matching figures for GCATCCGAAAGGACTGC ((((((....))).))): -15 kcal/mol and 47.8 °C.
The matching figures for GCATCCGAAAGGAGGTGC ((((((....)))..))): -24.9 kcal/mol and 48.1 °C.
Consider GCATCCGAAAGGATATGC ((((((....)))..))), for which the folding enthalpy in data set [1] was -15.7 kcal/mol. Further, the Tm in data set [2] was 47.6 °C.
The corresponding values for GCATCCGCGAAAGCGTGC (((..(((....)))))) are -10.9 kcal/mol and 40.3 °C.
For GCATCCGGAAACGGACGC ((.((((....)))).)), the folding enthalpy in data set [1] was -31.2 kcal/mol. Moreover, in data set [2], the Tm came to 51.3 °C.
The corresponding values for GCATCGCGAAAGCCAGGC ((.(.((....)).).)) are -10.4 kcal/mol and 37.2 °C.
The matching figures for GCATCGCGAAAGCGCCGC ((..(((....)))..)): -10.5 kcal/mol and 38 °C.
The matching figures for GCATCGCGAAAGCGGAGC ((..(((....)))..)): -16.5 kcal/mol and 54.2 °C.
For the sequence GCATCGCGAAAGCGGGGC ((..(((....)))..)), in data set [1], the folding enthalpy is -22.2 kcal/mol. Besides, the Tm in data set [2] stood at 63.1 °C.
The corresponding values for GCATCGCGAAAGCTTTGC (((..((....))..))) are -18.6 kcal/mol and 41.2 °C.
